Data reported in ChEMBL document CHEMBL5380846, “2-Aminobenzoxazole Derivatives as Potent Inhibitors of the Sphingosine-1-Phosphate Transporter Spinster Homolog 2 (Spns2)” (J Med Chem, 2023).
Active and inactive are the calls of the source. The calls are words filed in the database; no cut-off is given here.

system: Mus musculus; assay: Decrease in circulating lymphocyte count in mouse C57BL/6j blood at 10 mg/kg, ip […]; settings: not given

Structure (SMILES) | Activity
CCCCCCCCCCc1ccc2oc(NC[C@H]3CCNC3)nc2c1 | Active

biological target: T1, Sphingosine-1-phosphate transporter SPNS2 (Mus musculus) (UniProt Q91VM4); assay: Inhibition of mouse Spns2 expressed in Hela cells assessed as S1P release at 1 uM incubated for 18 to 20 hrs by LC-MS/MS analysis relative to control; assay type: cell-based; settings: time 18-20 hrs
T1 sequence (whole entry): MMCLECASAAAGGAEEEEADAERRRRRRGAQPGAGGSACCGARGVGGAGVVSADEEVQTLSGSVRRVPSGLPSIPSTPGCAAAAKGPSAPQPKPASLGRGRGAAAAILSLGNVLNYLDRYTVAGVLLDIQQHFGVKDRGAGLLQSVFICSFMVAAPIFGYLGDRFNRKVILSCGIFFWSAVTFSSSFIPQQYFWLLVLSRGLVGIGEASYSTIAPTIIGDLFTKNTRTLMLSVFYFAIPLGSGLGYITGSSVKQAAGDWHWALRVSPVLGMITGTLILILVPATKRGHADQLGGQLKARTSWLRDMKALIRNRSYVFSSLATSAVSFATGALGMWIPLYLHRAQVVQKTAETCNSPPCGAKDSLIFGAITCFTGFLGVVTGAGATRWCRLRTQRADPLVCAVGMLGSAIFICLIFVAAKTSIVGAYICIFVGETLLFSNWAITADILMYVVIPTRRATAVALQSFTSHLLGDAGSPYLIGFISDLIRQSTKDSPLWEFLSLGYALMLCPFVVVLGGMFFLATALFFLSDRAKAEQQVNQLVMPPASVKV
Procedure, shortened: (§1)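 HeLa cells stably transfected (G418 selection) with mouse Spns2, grown to near confluence. Medium was replaced with RPMI 1640 containing 0.2% fatty acid-free BSA, 1 mM 4-deoxypyridoxine, 2 mM NaF and 0.2 mM Na3VO4. Compound was added to duplicate wells (0-2 μM) for 18–20 h. Medium S1P was measured by LC-MS/MS against d7-S1P and expressed as % inhibition versus no-inhibitor control.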

Structure (SMILES) | inhibition
CCCCCCCCCCc1ccc2oc(N[C@H]3CCNC3)nc2c1 | 75%
CCCCCCCCCCc1ccc2oc(NC[C@@H]3CCCNC3)nc2c1 | 32%
CCCCCCCCCCc1ccc2oc(NC[C@H]3CCCN3)nc2c1 | 0%
CCCCCCCCCCc1ccc2oc(N3CC[C@@H](N)C3)nc2c1 | 4%
CCCCCCCCCCc1ccc2oc(NC[C@@H]3CCCN3)nc2c1 | 6%
CCCCCCCCCCc1ccc2oc(N[C@H]3CCCNC3)nc2c1 | 50%
CCCCCCCCCCc1ccc2oc(N3CCNCC3)nc2c1 | 18%
CCCCCCCCCCc1ccc2oc(N[C@@H]3CCCNC3)nc2c1 | 63%
CCCCCCCCCCc1ccc2oc(N[C@@H]3CCNC3)nc2c1 | 47%
CCCCCCCCCCc1ccc2oc(NC[C@@H]3CCNC3)nc2c1 | 50%
CCCCCCCCCCc1ccc2oc(NCC3CCNCC3)nc2c1 | 14%
CCCCCCCCCCc1ccc2oc(NC3CCNCC3)nc2c1 | 54%
CCCCCCCCCCc1ccc2oc(NC[C@H]3CCNC3)nc2c1 | 87%
CCCCCCCCCCc1ccc2oc(NC[C@H]3CCCNC3)nc2c1 | 2%
CCCCCCCCCCc1ccc2oc(NC3CNC3)nc2c1 | 20%

More lines, now with the values ahead:

inhibition | Structure (SMILES)
0% | CCCCCCCCCCc1ccc2oc(CCCCN)nc2c1
16% | CCCCCCCCCCc1ccc2oc(NCCN)nc2c1
35% | CCCCCCCCCCc1ccc2oc(NCCCCCN)nc2c1
15% | CCCCCCCCCCc1ccc2oc(NCCCN)nc2c1
1% | CCCCCCCCCCc1ccc2oc(N3CC[C@H](N)C3)nc2c1
25% | CCCCCCCCCCc1ccc2oc(CCCCCN)nc2c1
25% | CCCCCCCCCCc1ccc2oc(N(CCN)CCN)nc2c1
44% | CCCCCCCCCCc1ccc(-c2noc(CCCN)n2)cc1
5% | CCCCCCCCCCc1ccc2oc(CCN)nc2c1
40% | CCCCCCCCCCc1ccc2oc(CCCN)nc2c1
32% | CCCCCCCCCCc1ccc2oc(NCCCCN)nc2c1
0% | CCCCCCCCCCc1ccc2oc(N(C)CCN)nc2c1

system: Mus musculus; assay: Decrease in plasma S1P level in mouse C57BL/6j at 10 mg/kg, ip measured after 4 hrs by LC-MS/MS analysis; assay type: functional, organism-based; settings: not given
Procedure, shortened: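 Female C57BL/6j mice were injected IP at 10 mg/Kg, or with vehicle (PEG400/ethanol/solutol/water). Plasma was taken 4 h post dose. S1P was quantified by LC-MS/MS after TCA precipitation with a d7-S1P internal standard and methanol extraction. Comparison was by t-test.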

Structure (SMILES) | Activity
CCCCCCCCCCc1ccc2oc(NC[C@H]3CCNC3)nc2c1 | inactive

biological target: T1, Sphingosine-1-phosphate transporter SPNS2 (Mus musculus); assay: Inhibition of mouse Spns2 expressed in Hela cells assessed as S1P release at 0.3 uM incubated for 18 to 20 hrs by LC-MS/MS analysis relative to control; assay type: cell-based; settings: time 18-20 hrs
Procedure, shortened: as §1

inhibition | Structure (SMILES)
36% | CCCCCCCCCCCCc1ccc2oc(NC[C@H]3CCNC3)nc2c1
34% | CCCCCCCCCCc1ccc2[nH]c(NC[C@H]3CCNC3)nc2c1
42% | CCCCCCCCc1ccc2oc(NC[C@H]3CCNC3)nc2c1
30% | CCCCCCCCCCc1ccc(-c2noc(CCCN)n2)cc1
52% | CCCCCCCCCCCc1ccc2oc(NC[C@H]3CCNC3)nc2c1
77% | CCCCCCCCCc1ccc2oc(NC[C@H]3CCNC3)nc2c1
56% | CCCCCCCCCCc1ccc2oc(NC[C@H]3CCNC3)nc2c1
